In ChEMBL document CHEMBL1932986, “Synthesis and in vitro antimycobacterial activity of compounds derived from (R)- and (S)-2-amino-1-butanol - The crucial role of the configuration” (Eur J Med Chem, 2012):

How the values were obtained:
[1] = test system: Priestia megaterium; assay: Antibacterial activity against Bacillus megaterium NRRL 1353895 at 4 mg/ml after 24 hrs by agar diffusion test; type: functional, organism-based
Method in brief: (§1)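 Agar diffusion: bacteria grown 24 h at 37 °C on nutrient agar; wells cut in the seeded agar are filled with compound solution in DMSO. Read-out is the diameter of the clear zone around the application point.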

[2] = test system: Bacillus subtilis; assay: Antibacterial activity against Bacillus subtilis ATCC 6633 at 4 mg/ml after 24 hrs by agar diffusion test; type: functional, organism-based; method in brief: as §1
[3] = test system: Micrococcus luteus; assay: Antibacterial activity against Sarcina lutea ATCC 9341 at 4 mg/ml after 24 hrs by agar diffusion test; type: functional, organism-based; method in brief: as §1
[4] = test system: Priestia megaterium; assay: Antibacterial activity against Bacillus megaterium NRRL 1353895 at 20 mg/ml after 24 hrs by agar diffusion test; type: functional, organism-based; method in brief: as §1
[5] = test system: Acinetobacter johnsonii; assay: Antibacterial activity against Acinetobacter johnsonii ATCC 17909 at 4 mg/ml after 24 hrs by agar diffusion test; type: functional; method in brief: as §1
[6] = test system: Bacillus mycoides; assay: Antibacterial activity against Bacillus mycoides DSMZ 274 at 20 mg/ml after 24 hrs by agar diffusion test; type: functional, organism-based; method in brief: as §1
[7] = test system: Bacillus cereus; assay: Antibacterial activity against Bacillus cereus ATCC 11778 at 20 mg/ml after 24 hrs by agar diffusion test; type: functional, organism-based; method in brief: as §1
[8] = test system: Micrococcus luteus; assay: Antibacterial activity against Micrococcus luteus ATCC 9631 at 4 mg/ml after 24 hrs by agar diffusion test; type: functional, organism-based; method in brief: as §1
[9] = test system: Acinetobacter johnsonii; assay: Antibacterial activity against Acinetobacter johnsonii ATCC 17909 at 20 mg/ml after 24 hrs by agar diffusion test; type: functional; method in brief: as §1
[10] = test system: Micrococcus luteus; assay: Antibacterial activity against Sarcina lutea ATCC 9341 at 20 mg/ml after 24 hrs by agar diffusion test; type: functional, organism-based; method in brief: as §1
[11] = test system: Bacillus; assay: Antibacterial activity against Bacillus idosus B 241 at 20 mg/ml after 24 hrs by agar diffusion test; type: functional, organism-based; method in brief: as §1
[12] = test system: Bacillus cereus; assay: Antibacterial activity against Bacillus cereus ATCC 11778 at 4 mg/ml after 24 hrs by agar diffusion test; type: functional, organism-based; method in brief: as §1
[13] = test system: Bacillus subtilis; assay: Antibacterial activity against Bacillus subtilis ATCC 6633 at 20 mg/ml after 24 hrs by agar diffusion test; type: functional, organism-based; method in brief: as §1
[14] = test system: Bacillus mycoides; assay: Antibacterial activity against Bacillus mycoides DSMZ 274 at 4 mg/ml after 24 hrs by agar diffusion test; type: functional, organism-based; method in brief: as §1
[15] = test system: Micrococcus luteus; assay: Antibacterial activity against Micrococcus luteus ATCC 9631 at 20 mg/ml after 24 hrs by agar diffusion test; type: functional, organism-based; method in brief: as §1
[16] = test system: Bacillus; assay: Antibacterial activity against Bacillus idosus B 241 at 4 mg/ml after 24 hrs by agar diffusion test; type: functional, organism-based; method in brief: as §1

## GENTAMICIN
[1]
  inhibition zone (IZ): 30 mm
[2]
  inhibition zone (IZ): 27 mm
[3]
  inhibition zone (IZ): 28 mm
[4]
  inhibition zone (IZ): 36 mm
[5]
  inhibition zone (IZ): 31 mm
[6]
  inhibition zone (IZ): 32 mm
[7]
  inhibition zone (IZ): 29 mm
[8]
  inhibition zone (IZ): 28 mm
[9]
  inhibition zone (IZ): 39 mm
[10]
  inhibition zone (IZ): 34 mm
[11]
  inhibition zone (IZ): 35 mm
[12]
  inhibition zone (IZ): 26 mm
[13]
  inhibition zone (IZ): 30 mm
[14]
  inhibition zone (IZ): 28 mm
[15]
  inhibition zone (IZ): 38 mm
[16]
  inhibition zone (IZ): 29 mm
